Laboratory results taken from ChEMBL document CHEMBL1949609, “Synthesis and biological evaluation of novel sinomenine derivatives as anti-inflammatory agents” (Eur J Med Chem, 2012).
pIC50: −log10 of the molar value.

Legend:
RAW264.7 [1] = experiment: Cytotoxicity against mouse RAW264.7 cells after 24 hrs by MTT assay; assay type: cell-based; details: RAW264.7, 24 h
In short: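 Growth of non-LPS RAW264.7 cells was measured by MTT after 24 h with compound: MTT for 4 h, formazan dissolved in DMSO, OD570. Untreated cells were set as 100% viability. IC50 is the concentration giving 50% growth inhibition.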

RAW264.7 [2] = experiment: Antiinflammatory activity in mouse RAW264.7 cells assessed as inhibition of LPS-induced IL-6 production at 10 uM after 12 hrs by ELISA (reference value: 2145.1 +/- 368.7 pg/ml); assay type: functional
In short: (§1)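 RAW264.7 cells (DMEM, 5% FBS, 37 °C, 5% CO2) were exposed to compound at 10 µM plus LPS 500 ng/mL at the same time, with 0.1% DMSO final. Supernatant TNF-α and IL-6 were measured by ELISA at 6, 12 and 24 h.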

RAW264.7 [3] = experiment: Antiinflammatory activity in mouse RAW264.7 cells assessed as inhibition of LPS-induced IL-6 production at 10 uM after 6 hrs by ELISA (reference value: 1046.1 +/- 111.2 pg/ml); assay type: functional; in short: as §1
RAW264.7 [4] = experiment: Antiinflammatory activity in mouse RAW264.7 cells assessed as inhibition of LPS-induced IL-6 production at 10 uM after 24 hrs by ELISA (reference value: 13412 +/- 1167.6 pg/ml); assay type: functional; in short: as §1
RAW264.7 [5] = experiment: Antiinflammatory activity in mouse RAW264.7 cells assessed as inhibition of LPS-induced TNFalpha production at 10 uM after 12 hrs by ELISA (reference value: 4126.8 +/- 282 pg/ml); assay type: functional; in short: as §1
RAW264.7 [6] = experiment: Antiinflammatory activity in mouse RAW264.7 cells assessed as inhibition of LPS-induced nitric oxide production after 24 hrs by Griess method; assay type: functional, cell-based; details: RAW264.7, 24 h
In short: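 Cells were treated with compound (0.5–100 µM; 0.1% DMSO final) and LPS 500 ng/mL together for 24 h. Nitrite in the medium was read with Griess reagent (10 min, room temperature, dark) at OD540. IC50 comes from three separate experiments, each in triplicate.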

RAW264.7 [7] = experiment: Antiinflammatory activity in mouse RAW264.7 cells assessed as inhibition of LPS-induced TNFalpha production at 10 uM after 6 hrs by ELISA (reference value: 2646.1 +/- 499.8 pg/ml); assay type: functional; in short: as §1
RAW264.7 [8] = experiment: Antiinflammatory activity in mouse RAW264.7 cells assessed as inhibition of LPS-induced TNFalpha production at 10 uM after 24 hrs by ELISA (reference value: 10124 +/- 1137.2 pg/ml); assay type: functional; in short: as §1

COC1=C[C@@H]2[C@@H]3Cc4ccc(OC)c(OCCCCOc5c(OC)ccc6c5[C@@]57CCN(C)[C@@H](C6)[C@H]5C=C(OC)C(=O)C7)c4[C@]2(CCN3C)CC1=O
pIC50 (RAW264.7 [1]): 4.44 | Activity (RAW264.7 [2]): 1321.9 pg/mL | Activity (RAW264.7 [3]): 853.3 pg/mL | Activity (RAW264.7 [4]): 10038.7 pg/mL | Activity (RAW264.7 [5]): 3732.8 pg/mL | pIC50 (RAW264.7 [6]): 4.61 | Activity (RAW264.7 [7]): 2018 pg/mL | Activity (RAW264.7 [8]): 8744.4 pg/mL

CCCCCCOc1c(OC)ccc2c1[C@@]13CCN(C)[C@@H](C2)[C@H]1C=C(OC)C(=O)C3
pIC50 (RAW264.7 [1]): 4.54

CCCCCCCC(=O)Oc1c(OC)ccc2c1[C@@]13CCN(C)[C@@H](C2)[C@H]1C=C(OC)C(=O)C3
pIC50 (RAW264.7 [1]): 4.31 | Activity (RAW264.7 [2]): 733.3 pg/mL | Activity (RAW264.7 [3]): 229.9 pg/mL | Activity (RAW264.7 [4]): 7143.8 pg/mL | Activity (RAW264.7 [5]): 3357.8 pg/mL | pIC50 (RAW264.7 [6]): 4.49 | Activity (RAW264.7 [7]): 2298.9 pg/mL | Activity (RAW264.7 [8]): 7676.3 pg/mL

COC1=C[C@@H]2[C@@H]3Cc4ccc(OC)c(OCCCCCCCCCCOc5c(OC)ccc6c5[C@@]57CCN(C)[C@@H](C6)[C@H]5C=C(OC)C(=O)C7)c4[C@]2(CCN3C)CC1=O
pIC50 (RAW264.7 [1]): 5.55

COC1=C[C@@H]2[C@@H]3Cc4ccc(OC)c(OC(=O)CCCC(=O)Oc5c(OC)ccc6c5[C@@]57CCN(C)[C@@H](C6)[C@H]5C=C(OC)C(=O)C7)c4[C@]2(CCN3C)CC1=O
pIC50 (RAW264.7 [1]): < 4.00 | pIC50 (RAW264.7 [6]): < 4.00

COC1=C[C@@H]2[C@@H]3Cc4ccc(OC)c(OCCCCCCOc5c(OC)ccc6c5[C@@]57CCN(C)[C@@H](C6)[C@H]5C=C(OC)C(=O)C7)c4[C@]2(CCN3C)CC1=O
pIC50 (RAW264.7 [1]): 5.02

COC1=C[C@@H]2[C@@H]3Cc4ccc(OC)c(OC(=O)CCC(=O)Oc5c(OC)ccc6c5[C@@]57CCN(C)[C@@H](C6)[C@H]5C=C(OC)C(=O)C7)c4[C@]2(CCN3C)CC1=O
pIC50 (RAW264.7 [1]): < 4.00 | pIC50 (RAW264.7 [6]): < 4.00

CCCOc1c(OC)ccc2c1[C@@]13CCN(C)[C@@H](C2)[C@H]1C=C(OC)C(=O)C3
pIC50 (RAW264.7 [1]): < 4.00 | pIC50 (RAW264.7 [6]): < 4.00

CCCCCCCCCCOc1c(OC)ccc2c1[C@@]13CCN(C)[C@@H](C2)[C@H]1C=C(OC)C(=O)C3
pIC50 (RAW264.7 [1]): 5.72

CCCCCCC(=O)Oc1c(OC)ccc2c1[C@@]13CCN(C)[C@@H](C2)[C@H]1C=C(OC)C(=O)C3
pIC50 (RAW264.7 [1]): 4.41

CCCCCCCCCOc1c(OC)ccc2c1[C@@]13CCN(C)[C@@H](C2)[C@H]1C=C(OC)C(=O)C3
pIC50 (RAW264.7 [1]): 4.84

COC1=C[C@@H]2[C@@H]3Cc4ccc(OC)c(OC(=O)CCCCC(=O)Oc5c(OC)ccc6c5[C@@]57CCN(C)[C@@H](C6)[C@H]5C=C(OC)C(=O)C7)c4[C@]2(CCN3C)CC1=O
pIC50 (RAW264.7 [1]): < 4.00 | pIC50 (RAW264.7 [6]): < 4.00

COC1=C[C@@H]2[C@@H]3Cc4ccc(OC)c(OCCCCCCCOc5c(OC)ccc6c5[C@@]57CCN(C)[C@@H](C6)[C@H]5C=C(OC)C(=O)C7)c4[C@]2(CCN3C)CC1=O
pIC50 (RAW264.7 [1]): 5.59

COC1=C[C@@H]2[C@@H]3Cc4ccc(OC)c(OCCCCCOc5c(OC)ccc6c5[C@@]57CCN(C)[C@@H](C6)[C@H]5C=C(OC)C(=O)C7)c4[C@]2(CCN3C)CC1=O
pIC50 (RAW264.7 [1]): 5.38 | pIC50 (RAW264.7 [6]): 5.44

COC1=C[C@@H]2[C@@H]3Cc4ccc(OC)c(OCCOCCOCCOCCOc5c(OC)ccc6c5[C@@]57CCN(C)[C@@H](C6)[C@H]5C=C(OC)C(=O)C7)c4[C@]2(CCN3C)CC1=O
pIC50 (RAW264.7 [1]): < 4.00 | pIC50 (RAW264.7 [6]): < 4.00

CCCCCCCCOc1c(OC)ccc2c1[C@@]13CCN(C)[C@@H](C2)[C@H]1C=C(OC)C(=O)C3
pIC50 (RAW264.7 [1]): 4.75 | pIC50 (RAW264.7 [6]): 4.85

COC1=C[C@@H]2[C@@H]3Cc4ccc(OC)c(OC(=O)CCCCCC(=O)Oc5c(OC)ccc6c5[C@@]57CCN(C)[C@@H](C6)[C@H]5C=C(OC)C(=O)C7)c4[C@]2(CCN3C)CC1=O
pIC50 (RAW264.7 [1]): 4.28

COC1=C[C@@H]2[C@@H]3Cc4ccc(OC)c(OC(=O)CCCCCCC(=O)Oc5c(OC)ccc6c5[C@@]57CCN(C)[C@@H](C6)[C@H]5C=C(OC)C(=O)C7)c4[C@]2(CCN3C)CC1=O
pIC50 (RAW264.7 [1]): 4.76

COC1=C[C@@H]2[C@@H]3Cc4ccc(OC)c(OCCOCCOCCOc5c(OC)ccc6c5[C@@]57CCN(C)[C@@H](C6)[C@H]5C=C(OC)C(=O)C7)c4[C@]2(CCN3C)CC1=O
pIC50 (RAW264.7 [1]): < 4.00 | pIC50 (RAW264.7 [6]): < 4.00

N=C(N)NN [PIMAGEDINE]
pIC50 (RAW264.7 [6]): 4.65

CCCCOc1c(OC)ccc2c1[C@@]13CCN(C)[C@@H](C2)[C@H]1C=C(OC)C(=O)C3
pIC50 (RAW264.7 [1]): 4.17 | pIC50 (RAW264.7 [6]): 4.22

COC1=C[C@@H]2[C@@H]3Cc4ccc(OC)c(OCCOc5c(OC)ccc6c5[C@@]57CCN(C)[C@@H](C6)[C@H]5C=C(OC)C(=O)C7)c4[C@]2(CCN3C)CC1=O
pIC50 (RAW264.7 [1]): < 4.00 | pIC50 (RAW264.7 [6]): < 4.00

CCCCC(=O)Oc1c(OC)ccc2c1[C@@]13CCN(C)[C@@H](C2)[C@H]1C=C(OC)C(=O)C3
pIC50 (RAW264.7 [1]): < 4.00 | pIC50 (RAW264.7 [6]): < 4.00

COC1=C[C@@H]2[C@@H]3Cc4ccc(OC)c(OCCOCCOc5c(OC)ccc6c5[C@@]57CCN(C)[C@@H](C6)[C@H]5C=C(OC)C(=O)C7)c4[C@]2(CCN3C)CC1=O
pIC50 (RAW264.7 [1]): 4.22

CCCCCOc1c(OC)ccc2c1[C@@]13CCN(C)[C@@H](C2)[C@H]1C=C(OC)C(=O)C3
pIC50 (RAW264.7 [1]): 4.27 | pIC50 (RAW264.7 [6]): 4.41

COC1=C[C@@H]2[C@@H]3Cc4ccc(OC)c(OCc5cccc(COc6c(OC)ccc7c6[C@@]68CCN(C)[C@@H](C7)[C@H]6C=C(OC)C(=O)C8)c5)c4[C@]2(CCN3C)CC1=O
pIC50 (RAW264.7 [1]): 4.85

COC1=C[C@@H]2[C@@H]3Cc4ccc(OC)c(OCc5ccc(COc6c(OC)ccc7c6[C@@]68CCN(C)[C@@H](C7)[C@H]6C=C(OC)C(=O)C8)cc5)c4[C@]2(CCN3C)CC1=O
pIC50 (RAW264.7 [1]): 4.90

COC1=C[C@@H]2[C@@H]3Cc4ccc(OC)c(OCCCCCCCCCOc5c(OC)ccc6c5[C@@]57CCN(C)[C@@H](C6)[C@H]5C=C(OC)C(=O)C7)c4[C@]2(CCN3C)CC1=O
pIC50 (RAW264.7 [1]): 5.43 | pIC50 (RAW264.7 [6]): 5.54

CCCCCCCOc1c(OC)ccc2c1[C@@]13CCN(C)[C@@H](C2)[C@H]1C=C(OC)C(=O)C3
pIC50 (RAW264.7 [1]): 4.47 | Activity (RAW264.7 [2]): 513.9 pg/mL | Activity (RAW264.7 [3]): 207.5 pg/mL | Activity (RAW264.7 [4]): 4370.2 pg/mL | Activity (RAW264.7 [5]): 4127.2 pg/mL | pIC50 (RAW264.7 [6]): 4.67 | Activity (RAW264.7 [7]): 2248.7 pg/mL | Activity (RAW264.7 [8]): 9134.7 pg/mL

COC1=C[C@@H]2[C@@H]3Cc4ccc(OC)c(OCCCCCCCCOc5c(OC)ccc6c5[C@@]57CCN(C)[C@@H](C6)[C@H]5C=C(OC)C(=O)C7)c4[C@]2(CCN3C)CC1=O
pIC50 (RAW264.7 [1]): 5.27 | pIC50 (RAW264.7 [6]): 5.42

COC1=C[C@@H]2[C@@H]3Cc4ccc(OC)c(OC(=O)CCCCCCCC(=O)Oc5c(OC)ccc6c5[C@@]57CCN(C)[C@@H](C6)[C@H]5C=C(OC)C(=O)C7)c4[C@]2(CCN3C)CC1=O
pIC50 (RAW264.7 [1]): 4.29 | Activity (RAW264.7 [2]): 1577.1 pg/mL | Activity (RAW264.7 [3]): 825.5 pg/mL | Activity (RAW264.7 [4]): 12863.3 pg/mL | Activity (RAW264.7 [5]): 3614.3 pg/mL | pIC50 (RAW264.7 [6]): 4.53 | Activity (RAW264.7 [7]): 2107.1 pg/mL | Activity (RAW264.7 [8]): 9003.6 pg/mL

CCCC(=O)Oc1c(OC)ccc2c1[C@@]13CCN(C)[C@@H](C2)[C@H]1C=C(OC)C(=O)C3
pIC50 (RAW264.7 [1]): < 4.00 | pIC50 (RAW264.7 [6]): < 4.00

CCOc1c(OC)ccc2c1[C@@]13CCN(C)[C@@H](C2)[C@H]1C=C(OC)C(=O)C3
pIC50 (RAW264.7 [1]): < 4.00 | pIC50 (RAW264.7 [6]): < 4.00

CCCCCC(=O)Oc1c(OC)ccc2c1[C@@]13CCN(C)[C@@H](C2)[C@H]1C=C(OC)C(=O)C3
pIC50 (RAW264.7 [1]): 4.11
